pIC50: −log10 of the molar value. “And” between values parts separate entries of the source, which are not always exact repeats. Equal values may be shown once. The source made the active and inactive calls. The calls are words filed in the database; no cut-off is given here.
Experiments:
41M [1] = assay: In vitro antitumor activity against 41M cell line.; type: functional, cell-based, Homo sapiens
Procedure, shortened: (§1)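 Human ovarian carcinoma monolayers were grown in DMEM with 10% FCS, insulin and hydrocortisone under 10% CO2. Cells were seeded at 5 × 10^3–1 × 10^4 per well and left to attach overnight. Drugs were freshly dissolved in 0.9% saline (1 mM or 500 μM stocks) and added to quadruplicate wells for 96 h. Cell mass was read by SRB staining. IC50 values are means of at least two experiments.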

41M [2] = assay: In vitro antitumor activity against 41McisR cell line.; type: functional, cell-based, Homo sapiens; procedure, shortened: as §1
A2780 [3] = assay: In vitro antitumor activity against A2780cisR cell line.; type: functional, cell-based, Homo sapiens; procedure, shortened: as §1
A2780 [4] = assay: In vitro antitumor activity against A2780 cell line.; type: functional, cell-based, Homo sapiens; procedure, shortened: as §1
CH1 [5] = assay: In vitro antitumor activity against CH1cisR cell line.; type: functional, cell-based, Homo sapiens; procedure, shortened: as §1
CH1 [6] = assay: (§2) In vitro antitumor activity against CH1 cell line.; type: functional, cell-based, Homo sapiens; procedure, shortened: as §1
Mus musculus [7] = assay: In Vivo Antitumor activity against the acquired cisplatin-resistant ADJ/PC6 Plasmacytoma (ADJ/PC6cisR) in mice; type: ADME, organism-based
[8] = In vivo antitumor activity by i.p. administration against murine ADJ/PC6 (sc) plasmacytoma.; type: ADME, organism-based; conditions: mouse, ip
SK-OV-3 = assay: In vitro antitumor activity against SK-OV-3 cell line.; type: functional, cell-based, Homo sapiens; procedure, shortened: as §1
Mus musculus [9] = assay: In Vivo Antitumor activity by ip administration against Murine ADJ/PC6 (sc) Plasmacytoma in mice; type: functional, organism-based; conditions: Plasma
Procedure, shortened: (§3)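 ADJ/PC6 plasmacytoma (or its cisplatin-resistant subline) was implanted sc as 1 mm3 fragments. On day 20 mice received a single ip injection of drug as a sonicated suspension in arachis oil, at halving doses. Ten days later tumors were dissected and weighed against controls. […] Therapeutic index is MTD/ED90, alongside LD50.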

Mus musculus [10] = assay: In Vivo Antitumor activity by ip administration against Murine ADJ/PC6 (sc) Plasmacytoma in mice; - = 90% tumor inhibition not obtained; type: functional, organism-based; conditions: Plasma; procedure, shortened: as §3
A2780 [11] = assay: Resistant factor determined between IC50 of resistant line to that of parental A2780 cell line; type: functional, cell-based; conditions: Homo sapiens
Procedure, shortened: (§4)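 Resistance factor is the IC50 in the cisplatin-resistant subline divided by the IC50 in its parent line. IC50s came from a 96 h SRB cytotoxicity assay run in quadruplicate wells.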

CH1 [12] = assay: Resistant factor, determined between IC50 of resistant line to that of CHcisR cell line; type: functional, cell-based; conditions: Homo sapiens; CH1cisR; procedure, shortened: as §4
Mus musculus [13] = assay: Ability to inhibit Antitumor activity against PXN/109T/C Human Ovarian Cracinoma xenograft in mice at dose 4 mg/kg by ip administration; type: functional, organism-based; design: dose 4 mg/kg
Procedure, shortened: (§5)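 Human ovarian carcinoma xenografts were grown subcutaneously in female Balb C nude mice. Tumors were measured weekly until they doubled their starting volume. Growth delay is the difference in doubling time between treated and control tumors.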

41M [14] = assay: Resistant factor was determined between IC50 of cisplatin-resistant human tumor cell lines to that of […] cell line; type: functional, cell-based; procedure, shortened: as §4
Mus musculus [15] = assay: Ability to inhibit Antitumor activity against PXN/109T/CC Human Ovarian Cracinoma xenograft in mice at dose 50 mg/kg by ip administration; type: functional, organism-based; design: dose 50 mg/kg; procedure, shortened: as §5
Mus musculus [16] = assay: Ability to inhibit Antitumor activity against PXN/109T/CC Human Ovarian Cracinoma xenograft in mice at dose 8 mg/kg by ip administration; type: functional, organism-based; design: dose 8 mg/kg; procedure, shortened: as §5
Mus musculus [17] = assay: Ability to inhibit Antitumor activity against PXN/109T/C Human Ovarian Cracinoma xenograft in mice at dose 20 mg/kg by ip administration; type: functional, organism-based; design: dose 20 mg/kg; procedure, shortened: as §5
CH1 [18] = assay: as §2; type: functional, cell-based, Homo sapiens; procedure, shortened: as §1; remark: listed apart in the source
Mus musculus [19] = assay: Ability to inhibit Antitumor activity against PXN/109T/C Human Ovarian Cracinoma xenograft in mice at dose 10 mg/kg by ip administration; type: functional, organism-based; design: dose 10 mg/kg; procedure, shortened: as §5
Mus musculus [20] = assay: Ability to inhibit Antitumor activity against HX/110 Human Ovarian Cracinoma xenograft in mice at dose 2 mg/kg by ip administration; type: functional, organism-based; design: dose 2 mg/kg; procedure, shortened: as §5
Mus musculus [21] = assay: Ability to inhibit Antitumor activity against OVCAR-3 Human Ovarian Cracinoma xenograft in mice at dose 2 mg/kg by ip administration; type: functional, organism-based; design: dose 2 mg/kg; procedure, shortened: as §5
Mus musculus [22] = assay: Ability to inhibit Antitumor activity against OVCAR-3 Human Ovarian Cracinoma xenograft in mice at dose 4 mg/kg by ip administration; type: functional, organism-based; design: dose 4 mg/kg; procedure, shortened: as §5
Mus musculus [23] = assay: Ability to inhibit Antitumor activity against PXN/100 Human Ovarian Cracinoma xenograft in mice at dose 2 mg/kg by ip administration; type: functional, organism-based; design: dose 2 mg/kg; procedure, shortened: as §5
Mus musculus [24] = assay: Ability to inhibit Antitumor activity against PXN/100 Human Ovarian Cracinoma xenograft in mice at dose 4 mg/kg by ip administration; type: functional, organism-based; design: dose 4 mg/kg; procedure, shortened: as §5
Mus musculus [25] = assay: Ability to inhibit Antitumor activity against PXN/109T/C Human Ovarian Cracinoma xenograft in mice at dose 2 mg/kg by ip administration; type: functional, organism-based; design: dose 2 mg/kg; procedure, shortened: as §5
Mus musculus [26] = assay: Ability to inhibit Antitumor activity against PXN/109T/CC Human Ovarian Cracinoma xenograft in mice at dose 2 mg/kg by ip administration; type: functional, organism-based; design: dose 2 mg/kg; procedure, shortened: as §5
Mus musculus [27] = assay: Ability to inhibit Antitumor activity against SKOV-3 Human Ovarian Cracinoma xenograft in mice at dose 4 mg/kg by ip administration; type: functional, organism-based; design: dose 4 mg/kg; procedure, shortened: as §5

Question: What does the source list for CISPLATIN [listing 1 of 2 here]?
Answer: pIC50 (41M [1]): 6.59; pIC50 (41M [2]): 5.92; pIC50 (A2780 [3]): 5.28; pIC50 (A2780 [4]): 6.48; pIC50 (CH1 [5]): 6.15; pIC50 (CH1 [6]): 6.96; LD50 (Mus musculus [7]): 11 mg/kg; LD50 [8]: 11.3 mg/kg; pIC50 (SK-OV-3): 5.36

Question: Which ED90 (Mus musculus [9]) does the source give for CISPLATIN [listing 2 of 2 here] here?
Answer: Its ED90 is 1.6 mg/kg.

Question: For TRANSPLATIN, which ED90 (Mus musculus [10]) is on record?
Answer: Its ED90 is “inactive”.

Question: For “trans-Amminetetrachloro(quinuclidine)-platinium (IV)”, which RF (A2780 [11]) is on record?
Answer: The RF was 1.1.

Question: And the RF (CH1 [12])?
Answer: Its RF is 1.

Question: What about the Growth delay (Mus musculus [13]) of the same substance?
Answer: Its Growth delay is 0 days.

Question: And the RF (41M [14])?
Answer: The RF was 1.

Question: Which RF (A2780 [11]) does the source give for “trans-a,f-Dichloro-b,d-bis(cyclohexylamine)-c,e-dihydroxo-platinium (IV)” here?
Answer: Its RF is 4.

Question: And the RF (CH1 [12])?
Answer: Its RF is 1.1.

Question: What about the ED90 (Mus musculus [9]) of the same substance?
Answer: Its ED90 is 40 mg/kg.

Question: And the Growth delay (Mus musculus [15])?
Answer: The Growth delay was 1.8 days.

Question: And the RF (41M [14])?
Answer: Its RF is 1.5.

Question: With “trans-a-Ammine-b,d-dichloro-c,e-dihydrooxy-f-(Morphiline)-platinium (IV)” as the substance, how does the RF (A2780 [11]) read?
Answer: The RF was 4.3.

Question: What about the RF (CH1 [12]) of the same substance?
Answer: The RF was 1.6.

Question: And the ED90 (Mus musculus [9])?
Answer: The ED90 was 94 mg/kg.

Question: And the RF (41M [14])?
Answer: Its RF is 2.1.

Question: With “trans-a-Ammine-b,d-dichloro-c,e-dihydrooxy-f-(cyclopentylamine)-platinium (IV)” as the substance, how does the RF (A2780 [11]) read?
Answer: The RF was 5.5.

Question: And the RF (CH1 [12])?
Answer: Its RF is 1.7.

Question: What about the ED90 (Mus musculus [9]) of the same substance?
Answer: The ED90 was 2.5 mg/kg.

Question: And the RF (41M [14])?
Answer: Its RF is 1.2.

Question: What does the source list for “trans-a-Ammine-b,d-dichloro-c,e-dihydroxo-f-(1,1,3,3-tetramethyl butylamine)-platinium (IV)”?
Answer: RF (A2780 [11]): 5.5; RF (CH1 [12]): 1.5; ED90 (Mus musculus [9]): 9.6 mg/kg; RF (41M [14]): 2.1

Question: What does the source list for “trans-a-Ammine-b,d-dichloro-c,e-dihydroxo-f-(N-methylcyclohexylamine)-platinium (IV)”?
Answer: RF (A2780 [11]): 3.7; RF (CH1 [12]): 2.2; ED90 (Mus musculus [9]): 9.4 mg/kg; Growth delay (Mus musculus [16]): 1.1 days; RF (41M [14]): 0.7

Question: For “trans-a-Ammine-b,d-dichloro-c,e-dihydroxo-f-(exo-2-aminonorbornane)-platinium (IV)”, which RF (A2780 [11]) is on record?
Answer: Its RF is 12.

Question: What about the RF (CH1 [12]) of the same substance?
Answer: The RF was 1.2.

Question: What about the ED90 (Mus musculus [9]) of the same substance?
Answer: Its ED90 is 4.9 mg/kg.

Question: And the RF (41M [14])?
Answer: The RF was 1.

Question: For “trans-a-Ammine-b,d-dichloro-c,e-dihydroxy-f-(benzylamine)-platinium (IV)”, which RF (A2780 [11]) is on record?
Answer: The RF was 4.

Question: What about the RF (CH1 [12]) of the same substance?
Answer: The RF was 1.7.

Question: What about the ED90 (Mus musculus [9]) of the same substance?
Answer: The ED90 was 22 mg/kg.

Question: And the Growth delay (Mus musculus [17])?
Answer: The Growth delay was 8.3 days.

Question: What about the RF (41M [14]) of the same substance?
Answer: The RF was 1.

Question: With “trans-a-ammine-b,d-dichloro-f-(2-methyl1-2-propylamine)-c,e-dihydroxoplatinium (IV) [listing 1 of 2 here]” as the substance, how does the pIC50 (41M [1]) read?
Answer: Its pIC50 is 5.35 and 5.96.

Question: And the pIC50 (41M [2])?
Answer: The pIC50 was 5.10 and 6.05.

Question: And the pIC50 (A2780 [3])?
Answer: The pIC50 was 5.07 and 5.38.

Question: And the pIC50 (A2780 [4])?
Answer: Its pIC50 is 6.10 and 6.68.

Question: What about the pIC50 (CH1 [5]) of the same substance?
Answer: Its pIC50 is 5.47 and 5.79.

Question: And the pIC50 (CH1 [6])?
Answer: The pIC50 was 6.13.

Question: What about the pIC50 (CH1 [18]) of the same substance?
Answer: The pIC50 was 5.96.

Question: What about the LD50 [8] of the same substance?
Answer: The LD50 was 35.5 mg/kg and 35 mg/kg.

Question: And the pIC50 (SK-OV-3)?
Answer: The pIC50 was 4.47 and 5.33.

Question: Which results are given for “trans-a-ammine-b,d-dichloro-f-(2-methyl1-2-propylamine)-c,e-dihydroxoplatinium (IV) [listing 2 of 2 here]”?
Answer: ED90 (Mus musculus [9]): 4.9 mg/kg and 4.7 mg/kg; Growth delay (Mus musculus [19]): 13.4 days

Question: For “trans-a-ammine-b,d-dichloro-f-(cyclohexylamine)-c,e-bis-(ethylcarbamato)platinium (IV)”, which RF (A2780 [11]) is on record?
Answer: Its RF is 3.3.

Question: What about the RF (CH1 [12]) of the same substance?
Answer: The RF was 1.2.

Question: What about the ED90 (Mus musculus [9]) of the same substance?
Answer: The ED90 was 185 mg/kg.

Question: And the RF (41M [14])?
Answer: Its RF is 0.7.

Question: For “trans-a-ammine-b,d-dichloro-f-(cyclohexylamine)-c,e-dihydroxoplatinium (IV)”, which Growth delay (Mus musculus [20]) is on record?
Answer: The Growth delay was 25.5 days.

Question: And the Growth delay (Mus musculus [21])?
Answer: The Growth delay was 12 days.

Question: What about the Growth delay (Mus musculus [22]) of the same substance?
Answer: The Growth delay was 16.8 days.

Question: What about the Growth delay (Mus musculus [23]) of the same substance?
Answer: The Growth delay was 23.9 days.

Question: And the Growth delay (Mus musculus [24])?
Answer: The Growth delay was 63.7 days.

Question: And the Growth delay (Mus musculus [25])?
Answer: The Growth delay was 17 days.

Question: And the Growth delay (Mus musculus [26])?
Answer: Its Growth delay is 5.4 days.

Question: What about the Growth delay (Mus musculus [27]) of the same substance?
Answer: Its Growth delay is 7 days.
